Data published in article PMC3764597 (Carbohydrate research, 2013).
Where “and” joins values, the source holds several entries; their conditions need not be identical. Identical values can stand only once. Entries after “also recorded” stand apart in the source; their conditions may differ. Like-named read-outs stand apart in the source and are kept apart here.

Assays:
[1] = MTS cytotoxicity assay in HaCaT cells; assay type: cell-based, human; settings: human, HaCaT cells (spontaneously immortalized keratinocytes)
Summary of the method: (§1)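 Cells kept in DMEM with 10% heat-inactivated newborn calf serum plus penicillin/streptomycin/amphotericin B at 37 °C, 5% CO₂. Seeded 5,000 per well. Compound in DMSO added at 1–1000 μM for 18 h, then MTS for 2 h. A490 read with A650 reference, medium+MTS background subtracted. Viability given as % of DMSO-treated cells, triplicates. CC₅₀ by linear regression of the two points bracketing 50%.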

[2] = MTS cytotoxicity assay in Hs27 cells; assay type: cell-based, human; settings: human, Hs27 cells (foreskin fibroblasts)
Summary of the method: as §1

[3] = tested on: HaCaT, Hs27 and Jurkat cells; assay: MTS cytotoxicity assay, statements summarised over the cell lines; assay type: cell-based; settings: all three cell lines (HaCaT, Hs27, Jurkat), concentrations 1 to 1000 μM
[4] = MTS cytotoxicity assay in Jurkat cells; assay type: cell-based, human; settings: human, Jurkat cells (acute leukemia T lymphocytes)
Summary of the method: (§2)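 Jurkat cells kept in RPMI with 10% heat-inactivated FBS plus antibiotics at 37 °C, 5% CO₂. Seeded 25,000 per well. Compound in DMSO at 1–1000 μM for 16 h, then MTS for 4 h. A490 read with A650 reference, background-corrected. Viability normalized to DMSO controls, triplicates. CC₅₀ from regression line through the two viabilities nearest 50%.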

[5] = Differential scanning calorimetry; assay type: physicochemical; settings: DSC; for Transition temperature: 25 to 200 °C, 2.5 °C/min; for Enthalpy: phase transition, from integration of the thermograms
Summary of the method: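 Dry surfactant (1.0–1.5 mg) sealed in hermetic aluminum pans against an empty sealed-pan reference. Instrument calibrated with indium for temperature and enthalpy. Scanned 25–200 °C at 2.5 °C/min. Transition enthalpies obtained by integrating the thermograms.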

human Hs27 fibroblasts [6] = settings: Hs27 cells, value of the previous study; cited from earlier work
[7] = tested on: Spontaneously immortalized human keratinocytes (HaCaT); settings: HaCaT cells, value of the previous study; cited from earlier work
[8] = tested on: Jurkat human T-cell lymphoblastic leukemia cells; settings: value of the previous study; cited from earlier work
[9] = linear alkanoic acids; cited from earlier work
[10] = tested on: Spontaneously immortalized human keratinocytes (HaCaT); assay: MTS cytotoxicity assay in HaCaT cells; assay type: cell-based; settings: HaCaT cells, 18 h treatment then 2 h MTS, 1 to 1000 μM
Summary of the method: as §1

human Hs27 fibroblasts [11] = assay: MTS cytotoxicity assay in Hs27 cells; assay type: cell-based; settings: Hs27 cells, 18 h treatment then 2 h MTS, 1 to 1000 μM
Summary of the method: as §1

[12] = tested on: Jurkat human T-cell lymphoblastic leukemia cells; assay: MTS cytotoxicity assay in Jurkat cells; assay type: cell-based; settings: Jurkat cells, 16 h treatment then 4 h MTS, 1 to 1000 μM
Summary of the method: as §2

Jurkat cells = assay: Apoptosis/necrosis assay, annexin V-FITC staining and flow cytometry; assay type: cell-based; settings: 20 h incubation, compounds added at their CC50

Structure (SMILES)	CC50 at 18 h [1] [µM]	CC50 at 18 h [2] [µM]	CC50 at 16 h [4] [µM]	Transition temperature [5]	Enthalpy [5] [kcal/mol]	other results
O[C@@H]1[C@@H](O)[C@H](OCc2cn(CCC(F)(F)C(F)(F)C(F)(F)C(F)(F)C(F)(F)C(F)(F)F)nn2)OC[C@H]1O [Compound 5g, (1-(3,3,4,4,5,5,6,6,7,7,8,8,8-Tridecafluorooctyl)-1H-1,2,3-triazol-4-yl)methyl β-D-xylopyranoside]	> 1000	> 1000	> 1000	158 °C and 158.8 ± 0.2 °C	10.8 ± 0.24	toxicity (MTS assay), in words [3]: not toxic; also recorded: no measurable inhibition of cell viability
CCCCCCn1cc(CO[C@@H]2OC[C@@H](O)[C@H](O)[C@H]2O)nn1 [Compound 5a, (1-Hexyl-1H-1,2,3-triazol-4-yl)methyl β-D-xylopyranoside]	> 1000	> 1000	> 1000	120.1 ± 0.8 °C	6.45 ± 0.96	toxicity (MTS assay), in words [3]: not toxic
CCCCCCCCO[C@@H]1OC[C@@H](O)[C@H](O)[C@H]1O [β-OXP, β-octyl xylopyranoside]						CC50 (human Hs27 fibroblasts [6]): 760 ± 50 µM; CC50 [7]: 850 ± 30 µM; CC50 [8]: 460 ± 13 µM
CCCCCCCCCCCCn1cc(CO[C@@H]2OC[C@@H](O)[C@H](O)[C@H]2O)nn1 [Compound 5d, (1-Dodecyl-1H-1,2,3-triazol-4-yl)methyl β-D-xylopyranoside]	> 1000	> 1000	26 ± 3	130.1 ± 0.2 °C	8.13 ± 0.48	
CCCCCCCCCCCCCCCC(=O)O [hexadecanoic acid]						"lift-off" temperature [9]: ~26 °C
CCCCCCCCS[C@@H]1O[C@H](CO)[C@@H](O)[C@H](O)[C@H]1O [β-OTG, β-octyl thioglucopyranoside, reference compound]						CC50 [10]: 490 ± 60 µM; CC50 (human Hs27 fibroblasts [11]): 380 ± 30 µM; CC50 [12]: 310 ± 40 µM
CCCCCCCCn1cc(CO[C@@H]2OC[C@@H](O)[C@H](O)[C@H]2O)nn1 [Compound 5b, (1-Octyl-1H-1,2,3-triazol-4-yl)methyl β-D-xylopyranoside]	890 ± 50	694 ± 3	580 ± 60	126.9 ± 0.8 °C	7.41 ± 1.2	mode of cell death (viable, apoptotic, necrotic cells) (Jurkat cells): comparable with the positive controls for apoptosis
